Experimental data published in ChEMBL document CHEMBL2057102, “Aminothienopyridazine inhibitors of tau aggregation: evaluation of structure-activity relationship leads to selection of candidates with desirable in vivo properties” (Bioorg Med Chem, 2012).

Columns and labels:
Mus musculus [1] = test: Toxicity in B6C3F1 mouse assessed as change in lymphocyte count at 50 mg/kg, po administered in water qd for 1 month; assay type: organism-based; design: dose 50 mg/kg, route oral; details: in vivo
Procedure, shortened: (§1)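 Female B6C3F1 mice, 2 months old (n = 5 per group), dosed for 1 month via drinking water containing 3% PEG400 and 0.5% methylcellulose. Dose equivalent 50 mg/kg/day, assuming about 5 ml water per mouse per day. Vehicle controls were included and water intake was monitored. At the end, body weight was taken, then perfusion, organ weights (heart, liver, kidney, spleen, brain) and complete blood counts.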

[2] = Half life in B6C3F1 mouse plasma at 5 mg/kg, ip after 16 hrs; assay type: ADME, organism-based; design: dose 5 mg/kg, route intraperitoneal
Procedure, shortened: (§2)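 Mice given 5 mg/kg i.p. (n = 3 per time point) and sacrificed at times from 0.5 to 16 h after dosing. Perfused brain hemispheres were homogenized in 10 mM ammonium acetate pH 5.7 (50% w/v). Plasma came from EDTA blood. Samples were extracted with acetonitrile and quantified by LC-MS/MS (MRM, positive ESI) against matrix standard curves by linear regression.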

Brain [3] = test: Fraction unbound in mouse brain homogenate at 1 uM after 5 hrs by equilibrium dialysis; assay type: ADME, tissue-based
Procedure, shortened: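 Rapid equilibrium dialysis. Compound at 1 μM in mouse plasma or brain homogenate, each diluted threefold with 100 mM sodium phosphate pH 7.4. Triplicate samples dialysed against the same buffer for 5 h at 37 °C with shaking. Both sides were matrix-matched, extracted with acetonitrile and run by LC-MS/MS. fu is buffer response over sample response; brain fu was corrected for tissue dilution.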

Mus musculus [4] = test: Toxicity in B6C3F1 mouse assessed as adverse effects at 50 mg/kg, po administered qd for 1 month; assay type: organism-based; design: dose 50 mg/kg, route oral; details: in vivo; procedure, shortened: as §1
Plasma [5] = test: Free AUC (0.5 to 16 hrs) in B6C3F1 mouse plasma at 5 mg/kg, ip; assay type: ADME, organism-based; design: dose 5 mg/kg, route intraperitoneal; details: in vivo; procedure, shortened: as §2
Brain [6] = test: Free AUC (0.5 to 16 hrs) in B6C3F1 mouse brain at 5 mg/kg, ip; assay type: ADME, organism-based; design: dose 5 mg/kg, route intraperitoneal; details: in vivo; procedure, shortened: as §2
Mus musculus [7] = test: Toxicity in B6C3F1 mouse assessed as change in WBC count at 50 mg/kg, po administered in water qd for 1 month; assay type: organism-based; design: dose 50 mg/kg, route oral; details: in vivo; procedure, shortened: as §1
Mus musculus [8] = test: Toxicity in B6C3F1 mouse assessed as change in liver weight at 50 mg/kg, po administered in water qd for 1 month; assay type: organism-based; design: dose 50 mg/kg, route oral; details: in vivo; procedure, shortened: as §1
Mus musculus [9] = test: Toxicity in B6C3F1 mouse assessed as body weight loss at 50 mg/kg, po administered in water qd for 1 month relative to control; assay type: organism-based; design: dose 50 mg/kg, route oral; details: in vivo; procedure, shortened: as §1
Plasma [10] = test: Volume of distribution in B6C3F1 mouse plasma at 5 mg/kg, ip after 16 hrs; assay type: ADME, organism-based; design: dose 5 mg/kg, route intraperitoneal; details: in vivo; procedure, shortened: as §2
Mus musculus [11] = test: Toxicity in B6C3F1 mouse assessed as change in heart weight at 50 mg/kg, po administered in water qd for 1 month; assay type: organism-based; design: dose 50 mg/kg, route oral; details: in vivo; procedure, shortened: as §1
[12] = Drug uptake in B6C3F1 mouse plasma at 5 mg/kg, ip after 1 hr; assay type: ADME, organism-based; design: dose 5 mg/kg, route intraperitoneal; details: B6C3F1, mouse, plasma
Procedure, shortened: (§3)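 Single i.p. dose of 5 mg/kg, sacrifice 1 h later. Perfused brain hemispheres were homogenized in 10 mM ammonium acetate pH 5.7 (50% w/v). EDTA plasma was taken. Brain homogenate or plasma was extracted with acetonitrile and analysed by LC-MS/MS (MRM) against matrix standard curves. Brain-to-plasma ratio was taken from total levels.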

[13] = Drug uptake in B6C3F1 mouse brain at 50 mg/kg, po administered qd in drinking water for 3 days; assay type: ADME, organism-based; design: dose 50 mg/kg, route oral; details: read-out: Drug uptake
Procedure, shortened: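 Brain levels were measured after 3 days. Perfused brain hemispheres were homogenized in 10 mM ammonium acetate, pH 5.7 (50% w/v), extracted with acetonitrile, and analysed by LC-MS/MS (MRM) against brain-homogenate standard curves. Free level was calculated from the equilibrium-dialysis brain unbound fraction.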

[14] = Inhibition of heparin-induced alexa red-labelled tau K18PL mutant aggregation after 6 hrs by thioflavin-T fluorescence assay; design: species or system Homo sapiens
Procedure, shortened: (§4)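 Heparin-induced fibrillization of tau K18 fragment (residues 244–369) carrying P301L, with tau at 20 μM in sodium acetate buffer. Fibril formation was read by thioflavin-T fluorescence. IC50 came from sigmoidal fitting of concentration-response data, each concentration in triplicate. Values are from a single fit, or the mean of 2 or more analyses where marked.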

Mus musculus [15] = test: Toxicity in B6C3F1 mouse assessed as adverse effects up to 100 mg/kg, po; assay type: organism-based; design: dose 100 mg/kg, route oral; details: in vivo
Homo sapiens [16] = organism: Homo sapiens; test: Inhibition of heparin-induced tau K18PL mutant aggregation assessed as soluble tau fragment level at 50 uM after 5 days by SDS-PAGE analysis
Procedure, shortened: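 Secondary centrifugation assay. Heparin-induced K18 P301L tau fibrillization mixtures with compound at 50 μM were centrifuged. Soluble and insoluble fractions were analysed by SDS-PAGE to give the percentage of tau remaining soluble.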

Mus musculus [17] = test: Toxicity in B6C3F1 mouse assessed as change in spleen weight at 50 mg/kg, po administered in water qd for 1 month; assay type: organism-based; design: dose 50 mg/kg, route oral; details: in vivo; procedure, shortened: as §1
Mus musculus [18] = test: Toxicity in B6C3F1 mouse assessed as change in neutrophil count at 50 mg/kg, po administered in water qd for 1 month; assay type: organism-based; design: dose 50 mg/kg, route oral; details: in vivo; procedure, shortened: as §1
[19] = Oral bioavailability in B6C3F1 mouse at 10 mg/kg at 1 hr; assay type: ADME, organism-based; details: in vivo
Homo sapiens [20] = organism: Homo sapiens; test: Inhibition of heparin-induced alexa red-labelled tau K18PL mutant aggregation after 6 hrs by thioflavin-T fluorescence assay relative to control; procedure, shortened: as §4
Mus musculus [21] = test: Toxicity in B6C3F1 mouse assessed as mild and transient lethargy at 100 mg/kg, po; assay type: organism-based; design: dose 100 mg/kg, route oral; details: in vivo
[22] = Ratio of unbound fraction in brain to plasma in B6C3F1 mouse at 5 mg/kg, ip after 16 hrs; assay type: ADME, organism-based; design: dose 5 mg/kg, route intraperitoneal; details: in vivo; procedure, shortened: as §2
Mus musculus [23] = test: Ratio of drug level in brain to plasma in B6C3F1 mouse at 5 mg/kg, ip after 1 hr
[24] = AUC (0.5 to 16 hrs) in B6C3F1 mouse brain at 5 mg/kg, ip; assay type: ADME, organism-based; design: time 0.5-16 hr, dose 5 mg/kg, route intraperitoneal; procedure, shortened: as §2
Brain [25] = test: Clearance in B6C3F1 mouse brain at 5 mg/kg, ip after 16 hrs; assay type: ADME, organism-based; design: dose 5 mg/kg, route intraperitoneal; details: in vivo; procedure, shortened: as §2
Mus musculus [26] = test: Toxicity in B6C3F1 mouse assessed as change in brain weight at 50 mg/kg, po administered in water qd for 1 month; assay type: organism-based; design: dose 50 mg/kg, route oral; details: in vivo; procedure, shortened: as §1
[27] = Plasma concentration in B6C3F1 mouse at 10 mg/kg, po at 1 hr; assay type: ADME, organism-based; design: dose 10 mg/kg, route oral
[28] = AUC (0.5 to 16 hrs) in B6C3F1 mouse plasma at 5 mg/kg, ip; assay type: ADME, organism-based; design: time 0.5-16 hr, dose 5 mg/kg, route intraperitoneal; procedure, shortened: as §2
[29] = Clearance in B6C3F1 mouse plasma at 5 mg/kg, ip after 16 hrs; assay type: ADME, organism-based; design: dose 5 mg/kg, route intraperitoneal; procedure, shortened: as §2
Mus musculus [30] = test: Toxicity in B6C3F1 mouse assessed as change in RBC count at 50 mg/kg, po administered in water qd for 1 month; assay type: organism-based; design: dose 50 mg/kg, route oral; details: in vivo; procedure, shortened: as §1
Mus musculus [31] = test: Toxicity in B6C3F1 mouse assessed as adverse event at 50 mg/kg, po administered in water qd for 1 month; assay type: organism-based; design: dose 50 mg/kg, route oral; details: in vivo; procedure, shortened: as §1
Mus musculus [32] = test: Toxicity in B6C3F1 mouse assessed as change in kidney weight at 50 mg/kg, po administered in water qd for 1 month; assay type: organism-based; design: dose 50 mg/kg, route oral; details: in vivo; procedure, shortened: as §1
[33] = Drug uptake in B6C3F1 mouse brain at 5 mg/kg, ip after 1 hr; assay type: ADME, organism-based; design: dose 5 mg/kg, route intraperitoneal; details: B6C3F1, mouse, brain, read-out: Drug uptake; procedure, shortened: as §3
[34] = Ratio of drug level in brain to plasma in B6C3F1 mouse at 5 mg/kg, ip after 16 hrs; assay type: ADME, organism-based; design: dose 5 mg/kg, route intraperitoneal; details: read-out: BPR; procedure, shortened: as §2
[35] = Plasma concentration in B6C3F1 mouse at 5 mg/kg, ip at 1 hr; assay type: ADME, organism-based; design: dose 5 mg/kg, route intraperitoneal; procedure, shortened: as §3

Compound: Nc1scc2c(C(=O)NC3CC3)nn(-c3ccc(F)cc3)c(=O)c12
- Activity (Mus musculus [1]): Non-toxic
- half-life [2]: 2.2 h
- Fu (Brain [3]): 4.3%
- Activity (Mus musculus [4]): Non-toxic
- fAUC (Plasma [5]): 162 ng·h/mL
- fAUC (Brain [6]): 195 ng·h/mL
- Activity (Mus musculus [7]): Non-toxic
- Activity (Mus musculus [8]): Non-toxic
- Activity (Mus musculus [9]): Non-toxic
- Vd (Plasma [10]): 246 mL
- Activity (Mus musculus [11]): Non-toxic
- concentration at 1 h [12]: 610 ng/mL
- concentration at 72 h [13]: 139 nM
- IC50 [14]: 2500 nM
- Activity (Mus musculus [15]): Non-toxic
- inhibition (Homo sapiens [16]): 78%
- Activity (Mus musculus [17]): Non-toxic
- Activity (Mus musculus [18]): Non-toxic
- bioavailability [19]: 60%
- Imax (Homo sapiens [20]): 88%
- Activity (Mus musculus [21]): Toxic
- BPR [22]: 1.2
- BPR (Mus musculus [23]): 1.09
- AUC(0-t) [24]: 4510 ng·h/mL
- CL (Brain [25]): 50 mL/h
- Activity (Mus musculus [26]): Non-toxic
- concentration at 1 h [27]: 832 ng/mL
- AUC(0-t) [28]: 2350 ng·h/mL
- CL/F [29]: 1.31 mL/min
- Activity (Mus musculus [30]): Non-toxic
- Activity (Mus musculus [31]): Non-toxic
- Activity (Mus musculus [32]): Non-toxic
- concentration at 1 h [33]: 670 ng/g
- Kp at 16 h [34]: 1.9
- concentration at 1 h [35]: 610 ng/mL
